Test results published in ChEMBL document CHEMBL4184325, “Discovery of 4,7-Diamino-5-(4-phenoxyphenyl)-6-methylene-pyrimido[5,4- b]pyrrolizines as Novel Bruton's Tyrosine Kinase Inhibitors” (J Med Chem, 2018).
The source made the active and inactive calls. The calls are words filed in the database; no cut-off is given here.

Key:
[1] = molecular target: T1, Tyrosine-protein kinase BTK (Homo sapiens, UniProt Q06187); experiment: Inhibition of recombinant human BTK using Poly(Glu, Tyr) 4:1 as substrate after 1 hr by ELISA
T1 sequence (Q06187 whole entry): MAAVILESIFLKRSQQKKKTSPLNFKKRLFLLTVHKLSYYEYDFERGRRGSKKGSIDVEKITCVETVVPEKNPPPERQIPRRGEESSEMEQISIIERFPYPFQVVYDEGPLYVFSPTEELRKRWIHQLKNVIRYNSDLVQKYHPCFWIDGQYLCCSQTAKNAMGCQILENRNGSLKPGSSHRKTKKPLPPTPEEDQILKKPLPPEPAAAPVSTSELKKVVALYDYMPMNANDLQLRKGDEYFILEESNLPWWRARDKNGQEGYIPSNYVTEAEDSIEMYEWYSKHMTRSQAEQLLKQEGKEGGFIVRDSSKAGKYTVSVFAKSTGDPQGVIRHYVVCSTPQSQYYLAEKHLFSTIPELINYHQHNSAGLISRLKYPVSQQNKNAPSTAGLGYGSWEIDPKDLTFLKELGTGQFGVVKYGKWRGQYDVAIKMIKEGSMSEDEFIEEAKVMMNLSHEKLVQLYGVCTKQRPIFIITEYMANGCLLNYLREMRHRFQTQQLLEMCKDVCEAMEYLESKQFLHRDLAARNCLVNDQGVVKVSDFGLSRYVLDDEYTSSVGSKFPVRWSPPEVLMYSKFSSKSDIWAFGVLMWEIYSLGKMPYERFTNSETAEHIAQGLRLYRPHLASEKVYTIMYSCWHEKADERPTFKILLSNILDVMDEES

Rattus norvegicus [2] = experiment: Volume of distribution at steady state in rat at 1 mg/kg, iv; assay type: ADME, organism-based; conditions: in vivo
In short: (§1)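 Rats were given compound at 1 mg/kg iv or 3 mg/kg po. Vehicle was DMSO, Tween 80 and normal saline. Values are the average of three determinations.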

Rattus norvegicus [3] = experiment: Oral bioavailability in rat at 3 mg/kg; assay type: ADME, organism-based; conditions: in vivo; in short: as §1
[4] = Drug metabolism in rat liver microsomes assessed as (S)-N-(4-amino-5-(4-(4-hydroxyphenoxy)phenyl)-6-methylene-7,8-dihydro-6H-pyrimido[5,4-b]pyrrolizin-7-yl)acrylamide formation after 3 hrs; assay type: ADME, microsome
[5] = Drug metabolism in mouse liver microsomes assessed as (S,E)-N-(4-amino-6-methylene-5-(4-phenoxyphenyl)-7,8-dihydro-6H-pyrimido[5,4-b]pyrrolizin-7-yl)-3-hydroxyacrylamide formation after 3 hrs; assay type: ADME, microsome
[6] = Drug metabolism in rat liver microsomes assessed as N-((S)-4-amino-6-methylene-5-(4-phenoxyphenyl)-7,8-dihydro-6H-pyrimido[5,4-b]pyrrolizin-7-yl)-2,3-dihydroxypropanamide formation after 3 hrs; assay type: ADME, microsome
[7] = Drug metabolism in human liver microsomes assessed as N-((S)-4-amino-6-methylene-5-(4-phenoxyphenyl)-7,8-dihydro-6H-pyrimido[5,4-b]pyrrolizin-7-yl)-2,3-dihydroxypropanamide formation after 3 hrs; assay type: ADME, microsome
[8] = Drug metabolism in rat liver microsomes assessed as (S)-N-(4-amino-5-(4-hydroxyphenyl)-6-methylene-7,8-dihydro-6H-pyrimido[5,4-b]pyrrolizin-7-yl)acrylamide formation after 3 hrs; assay type: ADME, microsome
[9] = Drug metabolism in human liver microsomes assessed as (S)-N-(4-amino-5-(4-hydroxyphenyl)-6-methylene-7,8-dihydro-6H-pyrimido[5,4-b]pyrrolizin-7-yl)acrylamide formation after 3 hrs; assay type: ADME, microsome
[10] = molecular target: Tyrosine-protein kinase Blk (Homo sapiens, UniProt P51451); experiment: Inhibition of recombinant human BLK using Poly(Glu, Tyr) 4:1 as substrate after 1 hr by ELISA
Sequence of Tyrosine-protein kinase Blk (P51451 whole entry): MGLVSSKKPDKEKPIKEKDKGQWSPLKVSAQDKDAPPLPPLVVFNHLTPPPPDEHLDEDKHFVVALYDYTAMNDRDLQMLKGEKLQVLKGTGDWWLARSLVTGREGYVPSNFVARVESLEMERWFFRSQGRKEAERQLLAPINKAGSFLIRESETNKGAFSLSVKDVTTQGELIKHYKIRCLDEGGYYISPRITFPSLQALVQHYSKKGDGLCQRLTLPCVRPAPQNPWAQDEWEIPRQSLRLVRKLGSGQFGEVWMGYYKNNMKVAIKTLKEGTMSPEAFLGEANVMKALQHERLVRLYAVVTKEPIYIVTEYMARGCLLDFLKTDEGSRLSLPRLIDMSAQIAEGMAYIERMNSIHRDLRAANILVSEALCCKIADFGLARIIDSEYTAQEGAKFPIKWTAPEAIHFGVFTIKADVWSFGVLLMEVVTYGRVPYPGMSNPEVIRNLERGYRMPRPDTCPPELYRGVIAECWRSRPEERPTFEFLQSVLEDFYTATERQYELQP
In short: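 Purchased active kinase incubated with compound on wells precoated with 20 µg/mL poly(Glu,Tyr) 4:1, in 50 mM HEPES pH 7.4, 20 mM MgCl2, 0.1 mM MnCl2, 0.2 mM Na3VO4, 1 mM DTT, 5 µM ATP, 37 °C, 1 h. Phosphotyrosine detected with PY99 antibody, HRP secondary, OPD, A492. IC50 as mean of duplicates.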

[11] = molecular target: T2, Tyrosine-protein kinase ITK/TSK (Homo sapiens, UniProt Q08881); experiment: Inhibition of recombinant human ITK using Poly(Glu, Tyr) 4:1 as substrate after 1 hr by ELISA
T2 sequence (Q08881 whole entry): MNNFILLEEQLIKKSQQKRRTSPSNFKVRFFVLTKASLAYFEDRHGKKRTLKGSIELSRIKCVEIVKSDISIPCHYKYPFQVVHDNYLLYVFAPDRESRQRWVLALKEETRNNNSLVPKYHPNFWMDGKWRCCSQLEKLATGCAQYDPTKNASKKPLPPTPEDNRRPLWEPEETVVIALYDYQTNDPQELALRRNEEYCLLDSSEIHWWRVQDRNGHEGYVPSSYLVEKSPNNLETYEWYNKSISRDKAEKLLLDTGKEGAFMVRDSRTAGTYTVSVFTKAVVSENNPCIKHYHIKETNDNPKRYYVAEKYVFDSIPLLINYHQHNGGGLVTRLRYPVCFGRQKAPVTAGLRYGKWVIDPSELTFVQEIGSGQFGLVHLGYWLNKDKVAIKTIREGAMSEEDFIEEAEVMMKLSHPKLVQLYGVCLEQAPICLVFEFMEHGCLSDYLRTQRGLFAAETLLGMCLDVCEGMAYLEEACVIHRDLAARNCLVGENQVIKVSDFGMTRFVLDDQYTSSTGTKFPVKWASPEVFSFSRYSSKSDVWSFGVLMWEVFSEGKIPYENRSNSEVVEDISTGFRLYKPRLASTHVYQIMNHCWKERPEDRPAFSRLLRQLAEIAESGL
In short: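 Kinase activity was measured by ELISA on wells precoated with 20 µg/mL poly(Glu,Tyr) 4:1. Enzyme was incubated with compound in 50 mM HEPES pH 7.4, 20 mM MgCl2, 0.1 mM MnCl2, 0.2 mM Na3VO4, 1 mM DTT with 5 µM ATP at 37 °C for 1 h. Phosphotyrosine was detected with PY99 antibody, HRP secondary and OPD, read at A492. IC50 is the mean of duplicates.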

[12] = molecular target: T1, Tyrosine-protein kinase BTK; experiment: Inhibition of BTK autophosphorylation at Y223 in human TMD8 cells after 4 hrs by Western blot method
TMD8 [13] = experiment: Cell cycle arrest in human TMD8 cells assessed as accumulation at S phase at 1 nM after 48 hrs by propidium iodide staining-based flow cytometric method (reference value: 34.15%); assay type: functional
TMD8 [14] = experiment: Cell cycle arrest in human TMD8 cells assessed as accumulation at G1 phase at 10 nM after 48 hrs by propidium iodide staining-based flow cytometric method (reference value: 51.33%); assay type: functional
TMD8 [15] = experiment: Cell cycle arrest in human TMD8 cells assessed as accumulation at G2 phase at 10 nM after 48 hrs by propidium iodide staining-based flow cytometric method (reference value: 14.53%); assay type: functional
In short: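 TMD8 cells in RPMI-1640 with FBS, 37 °C, 5% CO2, treated at indicated concentrations for 48 h; permeabilized cells stained with propidium iodide and analysed by flow cytometry for cell-cycle phase distribution. Three independent experiments, mean ± SD.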

TMD8 [16] = experiment: Cell cycle arrest in human TMD8 cells assessed as accumulation at S phase at 10 nM after 48 hrs by propidium iodide staining-based flow cytometric method (reference value: 34.15%); assay type: functional
TMD8 [17] = experiment: Cell cycle arrest in human TMD8 cells assessed as accumulation at G2 phase at 100 nM after 48 hrs by propidium iodide staining-based flow cytometric method (reference value: 14.53%); assay type: functional
TMD8 [18] = experiment: Induction of apoptosis in human TMD8 cells assessed as early apoptotic cells at 1000 nM after 72 hrs by Annexin-FITC/propidium iodide staining-based flow cytometric method (reference value: 7.98%); assay type: functional
TMD8 [19] = experiment: Induction of apoptosis in human TMD8 cells after 72 hrs by Annexin-FITC/propidium iodide staining-based flow cytometric method; assay type: functional, cell-based
Mus musculus = experiment: Toxicity in CB17 SCID nude mouse xenografted with human TMD8 cells assessed as change in body weight at 5 mg/kg, po qd administered for 13 consecutive days measured during compound dosing; assay type: organism-based; conditions: in vivo
In short: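 Female CB-17 SCID mice, 4-5 weeks old, were inoculated subcutaneously in the right axilla with about 2×10^6 TMD8 cells. At ~100-200 mm³ they were randomized (n = 6/group) and dosed orally once daily: vehicle for 13 days, 5 mg/kg/day for 13 days, 15 mg/kg/day for 17 days.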

TMD8 [20] = experiment: Antiproliferative activity against human TMD8 cells xenografted in CB17 SCID nude mouse assessed as decrease in Ki-67 expression at 15 mg/kg, […] by […] immunohistochemical analysis; assay type: functional, organism-based

For C=CC(=O)N[C@@H]1Cn2c(c(-c3ccc(Oc4ccccc4)cc3)c3c(N)ncnc32)C1=C, the IC50 [1] was 400 pM, the Vdss (Rattus norvegicus [2]) was 1.3 L/kg and the F (Rattus norvegicus [3]) was 18.3%. The Drug metabolism [4] was “Metabolite_Detected”, the Drug metabolism [5] was “Metabolite_Detected” and the Drug metabolism [6] was “Metabolite_Detected”. The Drug metabolism [7] was “Metabolite_Detected”, the Drug metabolism [8] was “Metabolite_Detected” and the Drug metabolism [9] was “Metabolite_Detected”. It also gave an IC50 [10] of 200 pM, an IC50 [11] of 15100 pM and an IC50 [12] of less than 10000 pM. It also gave an Activity (TMD8 [13]) of 25.22%, an Activity (TMD8 [14]) of 76.32% and an Activity (TMD8 [15]) of 11.12%. For the same molecule, the Activity (TMD8 [16]) was 12.56%, the Activity (TMD8 [17]) was 10.04% and the Activity (TMD8 [18]) was 51.1%. The Activity (TMD8 [19]) was “Dose-dependent effect”, the Activity (Mus musculus) was “Non-Toxic” and the Activity (TMD8 [20]) was “Active”.
